# Source: ChEMBL document CHEMBL4359830, “Discovery and structure-activity relationship of novel diphenylthiazole derivatives as BTK inhibitor with potent activity against B cell lymphoma cell lines” (Eur J Med Chem, 2019)
# Tests used:
# Raji [1] = test: Potency index, ratio of ibrutinib IC50 to compound IC50 for antiproliferative activity against human Raji cells; type: functional
# [2] = biological target: Tyrosine-protein kinase BTK (Homo sapiens, UniProt Q06187); test: Inhibition of human recombinant full length N-terminal His tagged BTK expressed in baculovirus infected Sf9 cells using poly (Glu,Tyr) 4:1 as substrate measured after 60 mins in presence of ATP by ADP-Glo kinase assay
# Ramos [3] = test: Antiproliferative activity against human Ramos cells at 40 uM measured after 72 hrs by CCK-8 assay relative to control; type: functional
# Method in brief: (§1)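 Ramos or Raji cells in RPMI-1640 with 10% FBS and 1% penicillin-streptomycin at 37 °C, 5% CO2. Seeded at 2000–3000 cells/well one day before compound addition. Exposure 72 h, then CCK-8 with absorbance at 450 nm. […] Single-point inhibition at 40 µM reported as mean ± standard deviation.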
# Ramos [4] = test: Antiproliferative activity against human Ramos cells measured after 72 hrs by CCK-8 assay; type: functional, cell-based; method in brief: as §1
# Raji [5] = test: Antiproliferative activity against human Raji cells at 40 uM measured after 72 hrs by CCK-8 assay relative to control; type: functional; method in brief: as §1
# Raji [6] = test: Antiproliferative activity against human Raji cells measured after 72 hrs by CCK-8 assay; type: functional, cell-based; method in brief: as §1
# Ramos [7] = test: Induction of apoptosis in human Ramos cells assessed as viable cells at 5 uM measured after 15 mins by Annexin-V-APC staining-based flow cytometric analysis (reference value: 96.5 %); type: functional
# Ramos [8] = test: Induction of apoptosis in human Ramos cells assessed as early apoptotic cells at 5 uM measured after 15 mins by Annexin-V-APC staining-based flow cytometric analysis (reference value: 0.14 %); type: functional
# Ramos [9] = test: Induction of apoptosis in human Ramos cells assessed as late apoptotic cells at 5 uM measured after 15 mins by Annexin-V-APC staining-based flow cytometric analysis (reference value: 1.85 %); type: functional
# Ramos [10] = test: Induction of apoptosis in human Ramos cells assessed as necrotic cells at 5 uM measured after 15 mins by Annexin-V-APC staining-based flow cytometric analysis (reference value: 1.50 %); type: functional
# Raji [11] = test: Induction of apoptosis in human Raji cells assessed as viable cells at 5 uM measured after 15 mins by Annexin-V-APC staining-based flow cytometric analysis (reference value: 97.5 %); type: functional
# Raji [12] = test: Induction of apoptosis in human Raji cells assessed as early apoptotic cells at 5 uM measured after 15 mins by Annexin-V-APC staining-based flow cytometric analysis (reference value: 0.021 %); type: functional
# Raji [13] = test: Induction of apoptosis in human Raji cells assessed as late apoptotic cells at 5 uM measured after 15 mins by Annexin-V-APC staining-based flow cytometric analysis (reference value: 0.57 %); type: functional
# Raji [14] = test: Induction of apoptosis in human Raji cells assessed as necrotic cells at 5 uM measured after 15 mins by Annexin-V-APC staining-based flow cytometric analysis (reference value: 1.87 %); type: functional
# Ramos [15] = test: Cell cycle arrest in human Ramos cells assessed as accumulation at G0/G1 phase at 1 uM measured after 48 hrs by propidium iodide/RNase staining based flow cytometric analysis (reference value: 37.66 %); type: functional
# Ramos [16] = test: Cell cycle arrest in human Ramos cells assessed as accumulation at S phase at 1 uM measured after 48 hrs by propidium iodide/RNase staining based flow cytometric analysis (reference value: 56.35 %); type: functional
# Ramos [17] = test: Cell cycle arrest in human Ramos cells assessed as accumulation at G2/M phase at 1 uM measured after 48 hrs by propidium iodide/RNase staining based flow cytometric analysis (reference value: 5.98 %); type: functional
# Raji [18] = test: Cell cycle arrest in human Raji cells assessed as accumulation at G0/G1 phase at 1 uM measured after 48 hrs by propidium iodide/RNase staining based flow cytometric analysis (reference value: 48.68 %); type: functional
# Raji [19] = test: Cell cycle arrest in human Raji cells assessed as accumulation at S phase at 1 uM measured after 48 hrs by propidium iodide/RNase staining based flow cytometric analysis (reference value: 33.18 %); type: functional
# Raji [20] = test: Cell cycle arrest in human Raji cells assessed as accumulation at G2/M phase at 1 uM measured after 48 hrs by propidium iodide/RNase staining based flow cytometric analysis (reference value: 18.14 %); type: functional
# Tyrosine-protein kinase BTK, sequence (Q06187 whole entry): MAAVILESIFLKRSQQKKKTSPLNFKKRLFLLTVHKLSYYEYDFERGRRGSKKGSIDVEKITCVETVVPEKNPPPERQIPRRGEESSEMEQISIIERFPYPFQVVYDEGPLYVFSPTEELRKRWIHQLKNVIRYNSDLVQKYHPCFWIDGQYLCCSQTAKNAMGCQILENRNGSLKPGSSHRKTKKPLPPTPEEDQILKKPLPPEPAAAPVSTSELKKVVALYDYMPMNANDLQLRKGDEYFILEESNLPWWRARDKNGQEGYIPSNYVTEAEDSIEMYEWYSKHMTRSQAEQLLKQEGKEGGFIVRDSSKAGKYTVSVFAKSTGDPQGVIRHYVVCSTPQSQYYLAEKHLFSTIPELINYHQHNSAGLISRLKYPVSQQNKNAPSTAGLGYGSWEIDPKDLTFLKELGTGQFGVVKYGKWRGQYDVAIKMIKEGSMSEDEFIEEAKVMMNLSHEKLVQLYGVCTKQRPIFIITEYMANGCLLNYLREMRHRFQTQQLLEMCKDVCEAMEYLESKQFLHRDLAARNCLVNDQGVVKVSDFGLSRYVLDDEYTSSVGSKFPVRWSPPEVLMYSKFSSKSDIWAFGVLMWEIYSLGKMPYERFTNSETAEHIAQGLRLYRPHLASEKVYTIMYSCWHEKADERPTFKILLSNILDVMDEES
smiles,measurement,setting,value
O=C(Nc1cccc(-c2nc(Nc3ccc(N4CCOCC4)cc3)c(C(=O)O)s2)c1)c1ccc(F)cc1,Ratio IC50,Raji [1],13
same,IC50,[2],1.12 µM
same,inhibition at 40 µM,"Ramos [3]; Homo sapiens, Ramos, 72 h",90.5%
same,IC50,Ramos [4],3.51 µM
same,inhibition at 40 µM,"Raji [5]; Homo sapiens, Raji, 72 h",96.4%
same,IC50,Raji [6],1.2 µM
C=CC(=O)N1CCC[C@@H](n2nc(-c3ccc(Oc4ccccc4)cc3)c3c(N)ncnc32)C1 [IBRUTINIB],inhibition (INH),Ramos [3],81.2%
same,IC50,Ramos [4],14.7 µM
same,inhibition (INH),Raji [5],76.23%
same,IC50,Raji [6],16 µM
same,Activity,Ramos [7],89.1%
same,Activity,Ramos [8],0.13%
same,Activity,Ramos [9],5.88%
same,Activity,Ramos [10],4.92%
same,Activity,Raji [11],94.8%
same,Activity,Raji [12],0.01%
same,Activity,Raji [13],1.14%
same,Activity,Raji [14],4.01%
same,Activity,Ramos [15],68.45%
same,Activity,Ramos [16],28.73%
same,Activity,Ramos [17],2.81%
same,Activity,Raji [18],70.42%
same,Activity,Raji [19],14.66%
same,Activity,Raji [20],14.92%
